This is an account of results in ChEMBL document CHEMBL1147803, “2,5-Disubstituted pyrrolidine carboxylates as potent, orally active sphingosine-1-phosphate (S1P) receptor agonists” (Bioorg Med Chem Lett, 2006).

Activity calls are given as the source filed them. The calls are words filed in the database; no cut-off is given here.

The target of data set [1] is T1, Sphingosine 1-phosphate receptor 1 (Homo sapiens, UniProt P21453). As to the kind of experiment: Activity at S1P1 receptor by [35S]GTP-gammaS binding assay. The class given is functional. The settings on record: filed as agonist. (In general: Binding of GTPγS marks nucleotide exchange on a G protein.)
T1 sequence (P21453 whole entry): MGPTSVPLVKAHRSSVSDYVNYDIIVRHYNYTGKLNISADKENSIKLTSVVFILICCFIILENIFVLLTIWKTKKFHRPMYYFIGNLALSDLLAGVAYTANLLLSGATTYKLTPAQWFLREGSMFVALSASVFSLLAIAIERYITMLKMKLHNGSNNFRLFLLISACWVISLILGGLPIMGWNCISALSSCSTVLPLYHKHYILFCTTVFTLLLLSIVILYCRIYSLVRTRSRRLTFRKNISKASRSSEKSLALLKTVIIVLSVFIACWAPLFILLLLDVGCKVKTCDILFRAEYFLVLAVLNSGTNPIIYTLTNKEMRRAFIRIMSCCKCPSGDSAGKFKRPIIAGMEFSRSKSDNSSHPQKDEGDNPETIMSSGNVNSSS
Data set [2] deals with T2, Sphingosine 1-phosphate receptor 5 (Homo sapiens, UniProt Q9H228). Briefly: Displacement of [33P]S1P from S1P5 expressed in CHO cells. The class given is cell-based. Put shortly: (§1)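 Competitive radioligand binding with [33P]S1P on membranes from CHO cells expressing each of the five S1P receptor subtypes (S1P1–5).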
T2 sequence (Q9H228 whole entry): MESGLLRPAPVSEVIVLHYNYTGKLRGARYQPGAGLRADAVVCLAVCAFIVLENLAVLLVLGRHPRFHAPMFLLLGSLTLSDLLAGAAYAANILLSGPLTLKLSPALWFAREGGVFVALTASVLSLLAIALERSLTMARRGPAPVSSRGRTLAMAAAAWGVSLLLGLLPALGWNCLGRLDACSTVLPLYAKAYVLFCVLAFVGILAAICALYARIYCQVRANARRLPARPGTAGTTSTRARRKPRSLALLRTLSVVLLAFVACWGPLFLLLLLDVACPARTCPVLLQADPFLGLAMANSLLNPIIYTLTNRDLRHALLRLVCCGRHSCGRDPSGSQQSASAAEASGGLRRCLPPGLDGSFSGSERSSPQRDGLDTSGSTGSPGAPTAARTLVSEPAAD
Data set [3] concerns the target T1, Sphingosine 1-phosphate receptor 1. As to the kind of experiment: Displacement of [33P]S1P from S1P1 expressed in CHO cells. The class given is cell-based. Put shortly: as §1
Data set [4] deals with Sphingosine 1-phosphate receptor 2 (Homo sapiens, UniProt O95136). Briefly: Displacement of [33P]S1P from S1P2 expressed in CHO cells. Format: cell-based. Put shortly: as §1
Sphingosine 1-phosphate receptor 2, sequence (O95136 whole entry): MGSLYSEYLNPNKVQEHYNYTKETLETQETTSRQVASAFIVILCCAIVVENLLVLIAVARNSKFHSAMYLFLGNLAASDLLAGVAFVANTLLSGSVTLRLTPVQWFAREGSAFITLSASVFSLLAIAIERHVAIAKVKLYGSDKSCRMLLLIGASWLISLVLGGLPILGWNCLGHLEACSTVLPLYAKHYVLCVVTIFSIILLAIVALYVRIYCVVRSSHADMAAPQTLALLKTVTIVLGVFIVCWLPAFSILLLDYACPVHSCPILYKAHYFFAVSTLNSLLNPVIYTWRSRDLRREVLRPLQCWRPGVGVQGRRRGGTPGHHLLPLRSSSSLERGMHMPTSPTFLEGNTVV
For data set [5], the target named is T3, Sphingosine 1-phosphate receptor 3 (Homo sapiens, UniProt Q99500). As to the kind of experiment: Activity at S1P3 receptor by [35S]GTP-gammaS binding assay. Format: functional. The settings on record: filed as agonist.
T3 sequence (Q99500 whole entry): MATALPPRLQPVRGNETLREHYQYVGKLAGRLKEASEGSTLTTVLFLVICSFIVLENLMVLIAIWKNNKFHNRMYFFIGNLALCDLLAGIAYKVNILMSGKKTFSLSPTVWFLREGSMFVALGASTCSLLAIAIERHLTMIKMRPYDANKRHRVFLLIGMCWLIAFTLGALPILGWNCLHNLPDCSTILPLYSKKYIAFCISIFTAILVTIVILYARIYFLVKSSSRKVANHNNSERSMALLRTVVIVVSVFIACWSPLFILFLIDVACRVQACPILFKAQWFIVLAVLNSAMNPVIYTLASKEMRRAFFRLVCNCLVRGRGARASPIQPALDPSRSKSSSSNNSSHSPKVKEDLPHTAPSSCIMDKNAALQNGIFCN
Data set [6] deals with T2, Sphingosine 1-phosphate receptor 5. Briefly: Activity at S1P5 receptor by [35S]GTP-gammaS binding assay. Format: functional. The settings on record: filed as agonist.
The target in data set [7] is T4, Sphingosine 1-phosphate receptor 4 (Homo sapiens, UniProt O95977).
T4 sequence (O95977 whole entry): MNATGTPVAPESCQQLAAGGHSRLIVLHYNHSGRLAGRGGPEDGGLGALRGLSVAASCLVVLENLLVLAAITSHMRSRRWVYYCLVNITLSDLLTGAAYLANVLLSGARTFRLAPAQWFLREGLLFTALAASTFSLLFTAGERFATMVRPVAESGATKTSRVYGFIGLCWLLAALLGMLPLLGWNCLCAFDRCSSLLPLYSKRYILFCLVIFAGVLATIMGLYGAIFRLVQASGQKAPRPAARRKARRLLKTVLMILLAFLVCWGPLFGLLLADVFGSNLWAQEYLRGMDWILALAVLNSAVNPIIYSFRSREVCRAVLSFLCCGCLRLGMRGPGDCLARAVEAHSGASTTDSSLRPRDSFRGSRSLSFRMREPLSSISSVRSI
Briefly: Displacement of [33P]S1P from S1P4 expressed in CHO cells. Format: cell-based. An outline of the steps: as §1

Data set [8] has as its target T3, Sphingosine 1-phosphate receptor 3. As to the kind of experiment: Displacement of [33P]S1P from S1P3 expressed in CHO cells. The class given is cell-based. Put shortly:
as §1

The nature of data set [9]: Half life in Sprague-Dawley rat at 1 mg/kg, iv or 2 mg/kg, po. The settings on record: in vivo. The class given is ADME, organism-based.
Data set [10] has as its system Mus musculus. As to the kind of experiment: Lowering of peripheral blood lymphocytes in mouse at 10 mg/kg. Also noted: dose 10 mg/kg. The class given is functional, organism-based. An outline of the steps:
(§2)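 Mice were dosed orally, and circulating peripheral blood lymphocytes were counted 3 h after administration.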

Data set [11] can be described thus: Bioavailability in Sprague-Dawley rat at 1 mg/kg, iv and 2 mg/kg, po. Format: ADME, organism-based. The settings on record: in vivo.
The nature of data set [12]: Volume of distribution in Sprague-Dawley rat at 1 mg/kg, iv or 2 mg/kg, po. Format: ADME, organism-based. The settings on record: in vivo, read-out: Vdss.
Data set [13] is described as follows: Plasma clearance in Sprague-Dawley rat at 1 mg/kg, iv or 2 mg/kg, po. The class given is ADME, organism-based.
For data set [14], the species on record is Mus musculus. Briefly: Lowering of peripheral blood lymphocytes in mouse. Format: functional. An outline of the steps: as §2

As usually defined, the IC50 is the concentration at which inhibition is half-maximal. By half-life is commonly meant the time in which the quantity being followed falls by half. A lower half-life goes with rapid decline. By bioavailability is commonly meant dose-corrected exposure relative to a reference, in per cent. Broadly, the ED50 is the dose that gives a 50% effect, or the effect in half of the subjects. A higher ED50 goes with weaker potency.

Turning to `O=C(O)C[C@@H]1CC[C@H](c2ccc(-c3noc(-c4ccc(C5CCCCC5)cc4)n3)cc2)N1` (racemic), the Activity result in data set [1], in data set [5] and in data set [6] was “Agonist” in each case. In addition, the IC50 is 20 nM in data set [2]; 0.7 nM in data set [3]; above 10000 nM in [4]; 350 nM in [7]; 1700 nM in data set [8].

In the case of `CC(C)Cc1ccc(-c2nc(-c3ccc([C@@H]4CC[C@@H](CC(=O)O)N4)cc3)no2)cc1` (racemic), the Activity result in data set [1], in data set [5] and in [6] was “Agonist” in each case. Also, the IC50 in [2] was 100 nM; in data set [3], 8 nM; in data set [4], above 10000 nM; in data set [7], 700 nM; in data set [8], above 10000 nM. Further, in data set [9], the half-life is 3.5 h. The outcome in the data set with Mus musculus [10] was Active. The bioavailability in data set [11] came out at 40%. For the same compound, the Vd in data set [12] was 3 L/kg. The compound also showed a clearance in data set [13] of 8.4 mL/min/kg.

`O=C(O)C[C@@H]1CC[C@H](c2ccc(-c3noc(-c4ccc([C@@H]5CCC(F)(F)C5)cc4)n3)cc2)N1` (stereo in doubt; form 2) [listing 1 of 2 here]: the Activity result in data set [1], in [5] and in [6] was “Agonist” throughout.

Regarding `O=C(O)C[C@@H]1CC[C@H](c2ccc(-c3noc(-c4ccc([C@@H]5CCC(F)(F)C5)cc4)n3)cc2)N1` (stereo in doubt; form 2) [listing 2 of 2 here], the IC50 in data set [2] is 15 nM; in data set [3], 0.64 nM; in data set [4], above 10000 nM; in data set [7], 720 nM; in [8], 3800 nM. In data set [9], the half-life is 2.2 h. Further, in the data set filed under Mus musculus [14], the ED50 was determined as 0.3 mg/kg. This compound also returned a bioavailability in data set [11] of 48%. In addition, in [12], the Vd came out at 2.3 L/kg. For the same compound, the clearance in data set [13] turned out to be 9.7 mL/min/kg.

Take `O=C(O)C[C@@H]1CC[C@H](c2ccc(-c3noc(-c4ccc([C@H]5CCC(F)(F)C5)cc4)n3)cc2)N1` (racemic): the Activity entry in data set [1], in data set [5] and in data set [6] was “Agonist” each time. Besides, the IC50 in [2] was 16 nM; in [3] it was 0.8 nM; in data set [4], above 10000 nM; in data set [7] it was 720 nM; in [8] it was 2200 nM.

`CC(C)Cc1ccc(-c2nc(-c3ccc([C@H]4CC[C@@H](C(=O)O)N4)cc3)no2)cc1` (racemic): the Activity result in data set [1], in data set [5] and in data set [6] was “Agonist” each time. Moreover, the IC50 is 1280 nM in data set [2]; 75 nM in data set [3]; above 10000 nM in [4]; 1000 nM in data set [7]; above 10000 nM in data set [8].

For `CC(C)Cc1ccc(-c2nc(-c3ccc([C@@H]4CC[C@@H](C(=O)O)N4)cc3)no2)cc1` (racemic), the Activity entry in [1], in [5] and in data set [6] was “Agonist” throughout. Further, the IC50 was 180 nM in data set [2]; 17 nM in data set [3]; above 10000 nM in data set [4]; 300 nM in data set [7]; 10000 nM in data set [8].

Take `O=C(O)C[C@@H]1CC[C@H](c2ccc(-c3noc(-c4ccc([C@@H]5CCC(F)(F)C5)cc4)n3)cc2)N1` (racemic) [listing 1 of 2 here]: the IC50 was 13 nM in data set [2]; 1.2 nM in data set [3]; above 10000 nM in data set [4] (cho); 570 nM in data set [7]; 2500 nM in data set [8].

Regarding `CC(C)Cc1ccc(-c2nc(-c3ccc([C@H]4CC[C@@H](CCC(=O)O)N4)cc3)no2)cc1` (racemic), the Activity result in [1], in data set [5] and in data set [6] was “Agonist” throughout. Moreover, the IC50 is 30 nM in data set [2]; 4.5 nM in data set [3]; above 10000 nM in [4]; 540 nM in [7]; above 10000 nM in [8].

For the compound `CC(C)Cc1ccc(-c2nc(-c3ccc([C@H]4CC[C@@H](CC(=O)O)N4)cc3)no2)cc1` (racemic), the Activity entry in data set [1], in data set [5] and in data set [6] was “Agonist” in each case. Besides, the IC50 is 200 nM in data set [2]; 3.3 nM in data set [3]; above 10000 nM in data set [4]; 1000 nM in [7]; above 10000 nM in data set [8]. In data set [9], this compound showed a half-life of 4.1 h. In the data set on Mus musculus [10], the outcome was Active. In [11], this compound showed a bioavailability of 48%. Moreover, the Vd in data set [12] was 2.9 L/kg. This compound yielded a clearance in [13] of 6.6 mL/min/kg.

Turning to `CC(C)Cc1ccc(-c2nc(-c3ccc([C@@H]4CC[C@@H](CCC(=O)O)N4)cc3)no2)cc1` (racemic), the Activity entry in data set [1], in data set [5] and in data set [6] was “Agonist” throughout. Moreover, the IC50 was 80 nM in [2]; 5.7 nM in data set [3]; above 10000 nM in data set [4]; 630 nM in data set [7]; 6700 nM in data set [8].

Take `O=C(O)C[C@@H]1CC[C@H](c2ccc(-c3noc(-c4ccc([C@@H]5CCC(F)(F)C5)cc4)n3)cc2)N1` (racemic) [listing 2 of 2 here]: the Activity entry in [1], in [5] and in data set [6] was “Agonist” throughout.

Consider `O=C(O)C[C@@H]1CC[C@H](c2ccc(-c3noc(-c4ccc(C5CCCC5)c(F)c4)n3)cc2)N1` (racemic), for which the Activity result in data set [1], in data set [5] and in [6] was “Agonist” in each case. For the same compound, the IC50 was 30 nM in data set [2]; 2 nM in data set [3]; above 10000 nM in [4]; 2100 nM in [7]; 7600 nM in [8].

Take `O=C(O)C[C@@H]1CC[C@H](c2ccc(-c3noc(-c4ccc([C@@H]5CCC(F)(F)C5)cc4)n3)cc2)N1` (stereo in doubt; form 1) [listing 1 of 2 here]: the Activity result in data set [1], in data set [5] and in data set [6] was “Agonist” each time.

Turning to `O=C(O)C[C@@H]1CC[C@H](c2ccc(-c3noc(-c4ccc(C5CCCC5)cc4F)n3)cc2)N1` (racemic), the Activity result in [1], in data set [5] and in [6] was “Agonist” each time. For the same compound, the IC50 in [2] was 60 nM; in [3] it was 2.7 nM; in data set [4] it was above 10000 nM; in data set [7] it was 1400 nM; in [8], above 10000 nM.

For the compound `O=C(O)C[C@@H]1CC[C@H](c2ccc(-c3noc(-c4ccc([C@@H]5CCC(F)(F)C5)cc4)n3)cc2)N1` (stereo in doubt; form 1) [listing 2 of 2 here], the IC50 in data set [2] was 19 nM; in [3], 2.9 nM; in data set [4] (cho) it was above 10000 nM; in data set [7] it was 1500 nM; in [8] it was 7800 nM.
